Assay results from ChEMBL document CHEMBL2346605, “4-Nerolidylcatechol and its synthetic analogues: antioxidant activity and toxicity evaluation” (Eur J Med Chem, 2013).
Converted amounts (≈) assume the structure as drawn. The source made the active and inactive calls. No cut-off for these calls is given here.

How the values were obtained:
[1] = test system: Erythrocyte; test: Antioxidant activity against H2O2-induced oxidative stress in human erythrocyte membrane at 12.5 to 100 uM treated for 30 mins prior to H2O2 challenge measured after 3 hrs; type: functional, cell membranes
How it was run: (§1)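 Erythrocytes from blood-bank samples, washed in saline phosphate with 1 mM NaN3 at 4 °C, plasma and white cells removed. Preincubated with compound 30 min at 37 °C, then brought to 2% haematocrit in PBS. Stress induced by H2O2 (300 μM), 3 h at 37 °C. Absorbance read at 540 nm. Mean ± S.D. of three experiments in duplicate.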

[2] = Toxicity against human erythrocytes assessed as hemolytic rate after 1 hr by haemolytic assay; type: cell-based, Erythrocyte; settings: read-out: Activity
How it was run: (§2)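 Erythrocytes from blood banks suspended as a 2% saline suspension. Incubated 1 h with compound (50–0.419 µg/mL). Triton X (5 mg/mL) used as positive control. Absorbance read at 450 nm. ANOVA with Tukey test, p < 0.05.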

[3] = Toxicity against human erythrocytes assessed as disruption of cell membrane after 1 hr by haemolytic assay; type: cell-based, Erythrocyte; how it was run: as §2
[4] = test system: Radical scavenging activity; test: Antioxidant activity assessed as DPPH radical scavenging activity after 30 mins; type: functional
How it was run: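 Compound (500–0.48 µg/mL) mixed with DPPH, held 30 min at 25 °C in the dark, absorbance read at 517 nm. AA% = 100 − [(ABS_T − ABS_B)×100/ABS_C], with a compound + ethanol blank and a DPPH + ethanol negative control.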

[5] = Toxicity against human erythrocytes assessed as hemolytic potential after 1 hr by haemolytic assay; type: cell-based, Erythrocyte; settings: read-out: Activity; how it was run: as §2
[6] = Pro-oxidant activity in H2O2-stimulated human erythrocyte membrane assessed as increase in hemolysis at >35 uM treated for 30 mins prior to H2O2 challenge measured after 3 hrs; type: ADME, cell-based; how it was run: as §1
[7] = test system: Mus musculus; test: Acute toxicity in Swiss mouse assessed as depression at 2000 mg/kg, po administered as single dose measured during 14 days after drug exposure; type: organism-based; parameters: dose 2000 mg/kg, route oral; settings: in vivo, 336 h
How it was run: (§3)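 Female Swiss mice (eight weeks old, specific pathogen-free, kept at 22 °C with food and water ad libitum, acclimatised five days) were tested under OECD Test Guideline 423. Each received a single dose by oral gavage, n = 3. The starting dose came from the ICCVAM prediction model using 3T3 neutral red uptake IC50. Animals were observed individually during the first 30 min and periodically over 24 h, especially the first 4 h, then daily for 14 days.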

[8] = Genotoxicity in human T lymphocytes assessed as proportion of cells with DNA damage at 50 uM after 1 hr by comet assay (reference value: 10%); type: toxicity, cell-based; settings: t-cell
[9] = Acute toxicity in po dosed Swiss mouse administered as single dose measured for 14 days after drug exposure; type: organism-based; settings: in vivo; how it was run: as §3
[10] = Myelosuppressive activity against Swiss mouse CFU-GM cells assessed as inhibition of cell growth and differentiation after 7 days; type: cell-based; settings: 168 h
How it was run: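 Swiss mouse bone marrow cells (1×10^5) in agar with 2× DMEM, mouse GM-CSF and bovine serum. Ethanolic compound solutions (534–4.17 μM) added, medium-only negative control. Incubated seven days, then CFU-GM colonies counted under 32× magnification. ANOVA.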

[11] = Genotoxicity in human T lymphocytes assessed as proportion of cells without DNA damage at 100 uM after 1 hr by comet assay (reference value: 90%); type: toxicity, cell-based; settings: t-cell
[12] = Genotoxicity in human T lymphocytes assessed as proportion of cells with DNA damage at 25 uM after 1 hr by comet assay (reference value: 10%); type: toxicity, cell-based; settings: t-cell
[13] = Genotoxicity in human T lymphocytes assessed as proportion of cells without DNA damage at 50 uM after 1 hr by comet assay (reference value: 90%); type: toxicity, cell-based; settings: t-cell
[14] = test system: Mus musculus; test: Acute toxicity in Swiss mouse assessed as agitation at 2000 mg/kg, po administered as single dose measured during 14 days after drug exposure; type: organism-based; parameters: dose 2000 mg/kg, route oral; settings: in vivo, 336 h; how it was run: as §3
[15] = Genotoxicity in human T lymphocytes assessed as proportion of cells with DNA damage at 100 uM after 1 hr by comet assay (reference value: 10%); type: toxicity, cell-based; settings: t-cell
[16] = Genotoxicity in human T lymphocytes assessed as proportion of cells without DNA damage at 25 uM after 1 hr by comet assay (reference value: 90%); type: toxicity, cell-based; settings: t-cell
[17] = test system: Mus musculus; test: Acute toxicity in Swiss mouse assessed as animal's death at 2000 mg/kg, po administered as single dose measured during 14 days after drug exposure; type: organism-based; parameters: dose 2000 mg/kg, route oral; settings: in vivo, 336 h; how it was run: as §3

**Q.** With `CC(C)=CCC/C(C)=C/CN(c1ccc(O)cc1)S(C)(=O)=O` as the compound, how does the Activity [1] read?
**A.** Active

**Q.** What about the hemolysis at 1 h [2] of the same compound?
**A.** < 5%

**Q.** And the IC50 at 1 hr [3]?
**A.** < 0.419 µg/mL

**Q.** For `CC(C)=CCC/C(C)=C/CNc1ccccc1`, which Activity [4] is on record?
**A.** Active

**Q.** What about the Activity [1] of the same compound?
**A.** Active

**Q.** What about the hemolysis at 1 h [2] of the same compound?
**A.** < 5%

**Q.** And the IC50 at 1 hr [3]?
**A.** < 0.419 µg/mL

**Q.** With `CC(C)=CCC/C(C)=C/CNc1cc(C)nn1C` as the compound, how does the Activity [4] read?
**A.** Active

**Q.** What about the hemolysis at 1 h [5] of the same compound?
**A.** 75%

**Q.** And the hemolysis at 1 h [2]?
**A.** > 5%

**Q.** What about the IC50 at 1 hr [3] of the same compound?
**A.** 1.76 µg/mL (≈ 7.11 µM)

**Q.** What about the Activity [6] of the same compound?
**A.** Toxic

**Q.** With `CC(C)=CCC/C(C)=C/CNc1ccc(O)cc1` as the compound, how does the Activity [7] read?
**A.** Toxic

**Q.** And the Activity [8]?
**A.** 28%

**Q.** And the LD50 at 336 h [9]?
**A.** > 2000 mg/kg

**Q.** And the IC50 [10]?
**A.** 460 µM

**Q.** What about the Activity [4] of the same compound?
**A.** Active

**Q.** What about the Activity [1] of the same compound?
**A.** Active

**Q.** What about the Activity [11] of the same compound?
**A.** 70%

**Q.** And the Activity [12]?
**A.** 22%

**Q.** What about the hemolysis at 1 h [2] of the same compound?
**A.** < 5%

**Q.** And the Activity [13]?
**A.** 72%

**Q.** What about the IC50 at 1 hr [3] of the same compound?
**A.** < 0.419 µg/mL

**Q.** What about the Activity [14] of the same compound?
**A.** Toxic

**Q.** And the Activity [15]?
**A.** 30%

**Q.** What about the Activity [16] of the same compound?
**A.** 78%

**Q.** And the Activity [17]?
**A.** Non-toxic

**Q.** Which Activity [4] does the source give for `CC(C)=CCC/C(C)=C/CNc1ccc2c(c1)OCO2` here?
**A.** Active

**Q.** What about the Activity [1] of the same compound?
**A.** Active

**Q.** And the hemolysis at 1 h [2]?
**A.** < 5%

**Q.** And the IC50 at 1 hr [3]?
**A.** 18.3 µg/mL (≈ 67.1 µM)
